MsrA act = bovine methionine sulfoxide reductase A activation | purified bovine MsrA, absorbance read-out | activation, % at 10.6 µM | hit rate 0.3% among 360,000 | AID 602163; in the data active means activation above about 7.5%;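 further: 0% = vehicle and 100% = reference activator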
SKN-1 inh = C. elegans SKN-1 inhibition; C. elegans VP596 Pgst-4::GFP/RFP ratio, acrylamide-induced, 24 h; inhibition, % at 21.8 µM; hit rate 0.49% among 360,000; AID 624304;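 active means interference check ratio from 0.5 to 1.5 plus GFP to RFP signal ratio inhibition reaching or exceeding a fixed threshold, cut at about 30% in these data, passing the limit was not always enough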
MsrA inh = inhibits bovine methionine sulfoxide reductase A. hit rate 0.75% among 360,000. AID 651718. purified bovine MsrA, absorbance read-out. inhibition, % at 15.5 µM; in the data active means inhibition above about 4.5%;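 further: 0% = vehicle wells with enzyme and 100% = reference inhibitor wells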
DAGLB inhibitor = diacylglycerol lipase beta (human) inhibition | HEK293T DAGLB membrane lysate, EnzChek fluorogenic substrate | inhibition, % at 5.17 µM | hit rate 0.059% among 340,000 | AID 504411; in the data active means inhibition above about 34%;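 further: 0% = enzyme with vehicle and 100% = wells lacking enzyme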
Target sequence (Q8NCG7 whole entry, looked up): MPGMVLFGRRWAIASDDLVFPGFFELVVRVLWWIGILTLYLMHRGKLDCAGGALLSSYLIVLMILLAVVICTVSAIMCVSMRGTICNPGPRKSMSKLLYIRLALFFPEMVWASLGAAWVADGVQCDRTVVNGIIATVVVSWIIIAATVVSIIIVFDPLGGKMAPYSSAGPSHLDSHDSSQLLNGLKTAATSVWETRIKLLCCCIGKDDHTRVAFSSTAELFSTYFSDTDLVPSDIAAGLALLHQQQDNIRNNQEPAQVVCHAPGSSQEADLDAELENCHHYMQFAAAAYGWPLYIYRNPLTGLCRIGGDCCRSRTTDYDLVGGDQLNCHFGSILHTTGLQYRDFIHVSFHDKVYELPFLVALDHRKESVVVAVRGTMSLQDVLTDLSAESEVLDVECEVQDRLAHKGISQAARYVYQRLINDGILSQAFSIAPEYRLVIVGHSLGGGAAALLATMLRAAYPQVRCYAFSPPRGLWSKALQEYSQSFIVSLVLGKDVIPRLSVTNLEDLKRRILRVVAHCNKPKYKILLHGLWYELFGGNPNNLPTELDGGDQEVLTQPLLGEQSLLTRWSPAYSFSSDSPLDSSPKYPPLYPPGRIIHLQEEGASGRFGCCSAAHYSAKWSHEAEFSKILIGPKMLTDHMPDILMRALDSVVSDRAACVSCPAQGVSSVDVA
MT1-MMP act inh = inhibitors of human MT1-MMP activation | GFP/RFP ratio change, % at 20 µM | hit rate 0.061% among 360,000 | P50281 | HT1080 RFP-PRO-GFP cells, GFP/RFP ratio fluorescence, overnight; percent of plate control window, DMSO zero;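 active means GFP/RFP ratio change of at least 30% with cell ATP level not reduced by more than half and red fluorescence within 50% of control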
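Assay system: HT1080 RFP-PRO-GFP cells | Dosing: 20 µM single dose, 1% DMSO | Incubation: Cells overnight before dosing, compound overnight, 37 °C, 5% CO2 | Evaluation: GFP/RFP fluorescence ratio | Control set: DMSO-only wells and HT1080 RFP-L50D-GFP cell wells as references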
beta cell repl = inducers of beta-cell replication in MIN6 cells. MIN6 cells proliferation, ATPlite luminescence, 48 h; cells starved in 0.2% serum; 100% = growth in 10% serum. proliferation, % at 10 µM. hit rate 0.29% among 330,000;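 active means compounds whose signal lies at least 3.5 SD above the mean of all wells on their plate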;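 further: 0% = DMSO-treated cells in low-serum medium and 100% = 10% serum control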
MsrA act confirm = bovine methionine sulfoxide reductase A activation confirmed; activation, % at 10.6 µM; purified bovine MsrA, absorbance read-out; hit rate 12% among 1,000; shares compounds with MsrA act; in the data active means activation above about 4%;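 further: enzyme coupled to thioredoxin and thioredoxin reductase with NADPH; 0% = vehicle wells and 100% = reference activator wells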
Starred values were filed as active, the others as inactive. The list is not random: actives were taken first. Their share in the collection is about 1.8%.

`COC(=O)[C@]12C[C@H](CC(=O)N3CCOCC3)C(=O)N(Cc3ccccc3)C1=C[C@H](C1CCCC1)O[C@@H]2C` gave MsrA inh 0.
`Cc1ccc(S(=O)(=O)N2CCOCC2)cc1NC(=O)COC(=O)COc1ccc(C#N)cc1` gave MsrA act -5, SKN-1 inh -13, MsrA inh -1, DAGLB inhibitor 2 and MT1-MMP act inh 1.
`O=C1C(Cl)=C(NCc2ccco2)C(=O)c2ccccc21` gave MsrA act 14*, SKN-1 inh 23, MsrA inh 1, DAGLB inhibitor 10, MT1-MMP act inh -3 and MsrA act confirm 11*.
For COc1ccc(NC(=O)N(C)C[C@@H]2OCc3cnnn3CCCC(=O)N([C@@H](C)CO)C[C@@H]2C)cc1 the results were MsrA inh 1.
`CN1C(=O)[C@@]2(O[C@H]3c4ccccc4C=CN3C3=C2C(=O)CCC3)c2ccccc21` gave MsrA inh 2.
`CC(C)(C)OC(=O)NCc1ccc(CNC(=O)c2[nH]cnc2C(=O)NC2CCN(C(=O)OC(C)(C)C)CC2)cc1` gave MsrA act 12*, SKN-1 inh 0, DAGLB inhibitor -1, MT1-MMP act inh 8, beta cell repl -5 and MsrA act confirm 2.
CCOC(=O)N1CCN(C(=O)C[C@H]2C[C@@]3(C(=O)OC)C(=C[C@H](C(C)(C)C)O[C@@H]3C)N(Cc3ccc4c(c3)OCO4)C2=O)CC1 was read as MsrA inh 0.
`O=C(C(c1ccccc1)N1CCOCC1)N1CCOCC1` (stereo not drawn) gave MsrA act -4, SKN-1 inh 15, MsrA inh 0, DAGLB inhibitor 1, MT1-MMP act inh 0 and beta cell repl 3.
Screening CCOC(=O)C1=CN(Cc2cccc(F)c2)S(=O)(=O)N(CC)C1CCc1ccccc1 (stereo not drawn) returned MsrA act 8.6*, SKN-1 inh 1, MsrA inh 0, DAGLB inhibitor -14, MT1-MMP act inh -4 and MsrA act confirm 1.
Screening COC(=O)CCS(=O)(=O)c1cc(Cl)ccc1Cl returned MsrA act 8.3*, SKN-1 inh 4, MsrA inh 1, DAGLB inhibitor -1, MT1-MMP act inh 3, beta cell repl -2 and MsrA act confirm 0.
Screening N#CCOC(=O)c1cc(S(=O)(=O)N2CCCCC2)ccc1N1CCOCC1 returned MsrA act 12*, SKN-1 inh 2, MsrA inh 0, DAGLB inhibitor -1, MT1-MMP act inh 0, beta cell repl 1 and MsrA act confirm -3.
Nc1ccc(S(=O)(=O)c2ccc(N)nc2)cc1 was read as MsrA act 7.7*, SKN-1 inh 13, MsrA inh 0, MT1-MMP act inh -2 and MsrA act confirm 1.
For O=C(NN1C(=O)c2cc(Br)ccc2NC1c1cc(Br)cc(Br)c1O)c1ccncc1 (stereo not drawn) the results were MsrA act 8.9*, SKN-1 inh -6, MsrA inh 0, DAGLB inhibitor 13, MT1-MMP act inh 2, beta cell repl -7 and MsrA act confirm -4.
Oc1cccc2oc(=S)[nH]c12 was read as MsrA act 12*, SKN-1 inh 0, MsrA inh 1, DAGLB inhibitor 1, MT1-MMP act inh 4 and MsrA act confirm -1.
C=CCn1cccc(C(=O)Nc2ccc(Cl)cc2)c1=O was read as MsrA act 7.8*, SKN-1 inh 3, MsrA inh 2, DAGLB inhibitor -5, MT1-MMP act inh -6, beta cell repl -1 and MsrA act confirm -4.
CCc1nccn1C(=O)c1cnn2c(C(F)F)cc(-c3ccccc3)nc12 was read as beta cell repl -3.
For CCc1nn(C(C)C(=O)Nc2cccc(C)c2C)c(=O)c2cc3occc3n12 (stereo not drawn) the results were MsrA act 8.4*, SKN-1 inh -11, MsrA inh 0, DAGLB inhibitor -4, MT1-MMP act inh -1, beta cell repl 0 and MsrA act confirm -2.
COc1ccc(-c2cn3cc([N+](=O)[O-])ccc3n2)cc1OC was read as MsrA act 10*, SKN-1 inh -2, MsrA inh 3, DAGLB inhibitor 1, MT1-MMP act inh 6, beta cell repl -1 and MsrA act confirm -2.
`C=C1[C@H](C)CN(S(=O)C(C)(C)C)[C@H]1CCO` (stereo partly drawn) gave MsrA inh 0.
`O=C(CSCc1ccc(Cl)cc1)NN=C1CCCC1` gave MsrA act 8.1*, SKN-1 inh -14, MsrA inh -1, DAGLB inhibitor -1, MT1-MMP act inh 0, beta cell repl -2 and MsrA act confirm -1.
For COc1ccc(C(=O)/C(C#N)=N/Nc2ccccc2[N+](=O)[O-])cc1 the results were MsrA act -1, SKN-1 inh 5, MsrA inh 3, DAGLB inhibitor 15, MT1-MMP act inh 1 and beta cell repl 0.
Screening COCCN(C(=O)CSc1nc(N)cc(=O)[nH]1)c1c(N)n(Cc2ccccc2)c(=O)[nH]c1=O returned MsrA act 0, SKN-1 inh -14, MsrA inh -1, DAGLB inhibitor 3, MT1-MMP act inh -1 and beta cell repl -1.
CC(C)(C)NC(=S)NNC(=O)[C@H]1C[C@@H]1c1ccccc1 was read as MsrA act 8.5*, SKN-1 inh 6, MsrA inh -1, DAGLB inhibitor -2, MT1-MMP act inh 3, beta cell repl -2 and MsrA act confirm -1.
For CC(=O)NC1C(OC(=O)/C=C/c2ccccc2)OC(COC(C)=O)C(OC(C)=O)C1OC(C)=O (stereo not drawn) the results were MsrA act -3, SKN-1 inh 11, MsrA inh 0, DAGLB inhibitor 0, MT1-MMP act inh -4 and beta cell repl 1.
COC(=O)[C@@H](N[C@H](/C=C/c1ccccc1)[C@@H](O)Cc1ccccc1)C(C)C was read as MsrA inh 0.
Screening CCn1nc(C(=O)OCC(=O)Nc2ncc(Cl)c(C)c2Cl)c2ccccc2c1=O returned MsrA act 19*, SKN-1 inh 2, MsrA inh 1, DAGLB inhibitor 0, MT1-MMP act inh -2, beta cell repl 0 and MsrA act confirm 0.

Bioassay records: PubChem, several laboratories
